ChEMBL document CHEMBL1135716, “A three-dimensional quantitative structure-activity relationship study of heparin-binding epidermal growth factor shedding inhibitors using comparative molecular field analysis” (J Med Chem, 2002)

Experiment: Heparin-binding epidermal growth factor (HB-EGF) shedding inhibition
In short: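 Cell-based shedding assay using HT-1080 fibrosarcoma transfectants that express human placental alkaline phosphatase-tagged HB-EGF. Cells were grown 24 h at 2×10^5/well in MEM with 10% FCS, washed, and preincubated 30 min with compound in MEM containing 1% DMSO. They were then stimulated with 60 nM TPA for 60 min. Supernatant was heated 10 min at 65 °C, then given p-nitrophenyl phosphate substrate (pH 9.8) for 2 h, and A405 was read. IC50 was taken from a concentration series.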

Structure (SMILES) | IC50 [nM]
NS(=O)(=O)c1ccc(-c2ccc(S(=O)(=O)N3Cc4ccccc4C[C@@H]3C(=O)NO)cc2)cc1 | 20000
Cc1ccc(S(=O)(=O)N2Cc3ccccc3C[C@@H]2C(=O)NO)cc1 | 830
Cc1ccc(S(=O)(=O)N2Cc3cc(O)c(O)cc3C[C@@H]2C(=O)NO)s1 | 5400
C=Cc1ccc(S(=O)(=O)N2Cc3nccnc3C[C@@H]2C(=O)NO)cc1 | 1100
COc1ccc(S(=O)(=O)N2Cc3cc(NC(=O)[C@H](N)Cc4ccccc4)ccc3C[C@@H]2C(=O)NO)cc1 | 570
O=C(NO)[C@H]1Cc2nccnc2CN1S(=O)(=O)c1cccnc1 | 6900
O=C(NO)[C@H]1Cc2nccnc2CN1S(=O)(=O)c1ccc(Oc2ccc(Oc3ccccc3)cc2)cc1 | 6100
O=C(NO)[C@H]1Cc2nccnc2CN1S(=O)(=O)c1ccc([N+](=O)[O-])cc1 | 70000
O=C(NO)[C@H]1Cc2nccnc2CN1S(=O)(=O)c1ccc(C(F)(F)F)cc1 | 40000
O=C(NO)[C@H]1Cc2nccnc2CN1S(=O)(=O)c1ccc(-c2ccccc2)cc1 | 1500
COc1ccc(S(=O)(=O)N2Cc3cc(O)c(O)cc3C[C@@H]2C(=O)NO)cc1 | 730
COc1ccc(CCS(=O)(=O)N2Cc3nccnc3C[C@@H]2C(=O)NO)cc1 | 6700
O=C(O)c1ccc(S(=O)(=O)N2Cc3nccnc3C[C@@H]2C(=O)NO)cc1 | 70000
O=C(NO)[C@H]1Cc2cc(O)c(O)cc2CN1S(=O)(=O)c1ccc(-c2ccccc2)cc1 | 1290
CCCCCC(=O)Nc1ccc(S(=O)(=O)N2Cc3nccnc3C[C@@H]2C(=O)NO)cc1 | 7700
CCCOc1ccc(S(=O)(=O)N2Cc3nccnc3C[C@@H]2C(=O)NO)cc1 | 1000
O=C(NO)[C@H]1Cc2nccnc2CN1S(=O)(=O)c1ccc(OCCCBr)cc1 | 600
CS(=O)(=O)CCCOc1ccc(S(=O)(=O)N2Cc3nccnc3C[C@@H]2C(=O)NO)cc1 | 1800

Structure (SMILES) | IC50 [nM]
Nc1ccc(Oc2ccc(S(=O)(=O)N3Cc4nccnc4C[C@@H]3C(=O)NO)cc2)cc1 | 1000
Nc1cccc(S(=O)(=O)N2Cc3ccccc3C[C@@H]2C(=O)NO)c1 | 1100
O=C(NO)[C@H]1Cc2nccnc2CN1S(=O)(=O)c1ccc(OCCO)cc1 | 1500
O=C(NO)[C@H]1Cc2cc(O)c(O)cc2CN1S(=O)(=O)c1ccc(OCCCc2ccccc2)cc1 | 990
CCCOc1ccc(S(=O)(=O)N2Cc3cc(O)c(O)cc3C[C@@H]2C(=O)NO)cc1 | 630
O=C(NO)[C@H]1Cc2cc(O)c(O)cc2CN1S(=O)(=O)c1ccc(Oc2cnccn2)cc1 | 820
O=C(NO)[C@H]1Cc2nccnc2CN1S(=O)(=O)c1ccc(OCCCc2ccccc2)cc1 | 630
O=C(NO)[C@H]1Cc2nccnc2CN1S(=O)(=O)c1cccs1 | 960
CCOC(=O)COc1ccc(S(=O)(=O)N2Cc3nccnc3C[C@@H]2C(=O)NO)cc1 | 1000
Cc1ccc(S(=O)(=O)N2Cc3nccnc3C[C@@H]2C(=O)NO)cc1 | 2700
CCCCCCS(=O)(=O)N1Cc2nccnc2C[C@@H]1C(=O)NO | 4400
Nc1ccc2c(c1)CN(S(=O)(=O)c1ccc(Oc3ncccn3)cc1)[C@@H](C(=O)NO)C2 | 4500
COCCc1ccc(S(=O)(=O)N2Cc3nccnc3C[C@@H]2C(=O)NO)s1 | 3000
CCOC(=O)CCCOc1ccc(S(=O)(=O)N2Cc3nccnc3C[C@@H]2C(=O)NO)cc1 | 1100
Nc1ccc(S(=O)(=O)N2Cc3nccnc3C[C@@H]2C(=O)NO)cc1 | 1800
CN(C)CCCOc1ccc(S(=O)(=O)N2Cc3nccnc3C[C@@H]2C(=O)NO)cc1 | 18000
Cc1ccccc1S(=O)(=O)N1Cc2nccnc2C[C@@H]1C(=O)NO | 12000
CC(C)c1ccc(S(=O)(=O)N2Cc3ccccc3C[C@@H]2C(=O)NO)cc1 | 5500

Further compounds by falling IC50, results first:

IC50 [nM] | Structure (SMILES)
560 | CC(C)COCCCOc1ccc(S(=O)(=O)N2Cc3nccnc3C[C@@H]2C(=O)NO)cc1
490 | Nc1ccc2c(c1)CN(S(=O)(=O)c1ccc(Oc3ccccc3)cc1)[C@@H](C(=O)NO)C2
420 | CCCCOc1ccc(S(=O)(=O)N2Cc3ccccc3C[C@@H]2C(=O)NO)cc1
360 | COc1ccc(S(=O)(=O)N2Cc3cc(N(CC(=O)O)CC(=O)O)ccc3C[C@@H]2C(=O)NO)cc1
350 | COc1ccc(S(=O)(=O)N2Cc3nccnc3C[C@@H]2C(=O)NO)cc1
340 | O=C(NO)[C@H]1Cc2nccnc2CN1S(=O)(=O)c1ccc(Oc2ccncc2)cc1
340 | O=C(NO)[C@H]1Cc2ccccc2CN1S(=O)(=O)c1cccs1
280 | COc1ccc(S(=O)(=O)N2Cc3cc(NC(=O)CN)ccc3C[C@@H]2C(=O)NO)cc1
280 | COc1ccc(S(=O)(=O)N2Cc3ccccc3C[C@@H]2C(=O)NO)cc1
260 | CCCCOCCCOc1ccc(S(=O)(=O)N2Cc3nccnc3C[C@@H]2C(=O)NO)cc1
210 | CCOCCCOc1ccc(S(=O)(=O)N2Cc3cc(O)c(O)cc3C[C@@H]2C(=O)NO)cc1
190 | COc1ccc(S(=O)(=O)N2Cc3cc(N)ccc3C[C@@H]2C(=O)NO)cc1
160 | O=C(NO)[C@H]1Cc2cc(O)c(O)cc2CN1S(=O)(=O)c1cccs1
130 | C#Cc1ccc(S(=O)(=O)N2Cc3nccnc3C[C@@H]2C(=O)NO)cc1
110 | O=C(NO)[C@H]1Cc2nccnc2CN1S(=O)(=O)c1ccc(Oc2cnccn2)cc1
100 | CSCCCOc1ccc(S(=O)(=O)N2Cc3nccnc3C[C@@H]2C(=O)NO)cc1
42 | O=C(NO)[C@H]1Cc2ccccc2CN1S(=O)(=O)c1ccccc1
39 | COCCCOc1ccc(S(=O)(=O)N2Cc3cc(N)ccc3C[C@@H]2C(=O)NO)cc1
